# Assay results: ChEMBL document CHEMBL4616588, “High content phenotypic screening identifies serotonin receptor modulators with selective activity upon breast cancer cell cycle and cytokine signaling pathways” (Bioorg Med Chem, 2020)
# Calls of active or inactive are those of the source. The rule behind the calls is not given here.
# Legend:
# T47D [1] = experiment: Induction of morphological changes in human T47D cells assessed as number of nuclei incubated for 48 hrs by Hoechst 33342, SYTO14, Phalloidin-594, Wheat germ agglutinin-594, Concavalin-488, MitoTracker DeepRed staining based wide field fluorescent microscopic method; assay type: functional, cell-based
# Summary of the method: (§1)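 Parental HCC1954 or T47D cells were seeded at 3000 cells/well in 96-well or 1500 cells/well in 384-well optical imaging plates and grown 24 h. Compounds were given for 48 h at up to 10 μM, with 0.1% DMSO and 0.3 μM staurosporine controls. Cells were fixed in 4% paraformaldehyde for 30 min at RT, then Cell Painting stained for 30 min in the dark […]. Imaging used wide-field fluorescence, and nuclei were segmented from the Hoechst channel and counted.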
# T47D [2] = experiment: Antiproliferative activity against human T47D cells assessed as cell viability incubated for 72 hrs Alamar blue assay; assay type: functional, cell-based
# Summary of the method: (§2)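 Parental cells in DMEM with 10% FBS and 2 mM L-glutamine at 37 °C, 5% CO2. Seeded in 96-well plates at a line-optimized density (HCC1954 and T47D, 3000 cells/well) and grown 24 h before treatment. Compounds were incubated 72 h, with 0.1% DMSO (v/v) controls. Alamar Blue was added at 10% v/v for 3 h. Fluorescence was read at ex 540/em 590 nm and normalized to plate DMSO wells.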
# HCC1954 [3] = experiment: Antiproliferative activity against human HCC1954 cells assessed as reduction in cell number at 1 uM incubated for 72 hrs Alamar blue assay; assay type: functional, cell-based; summary of the method: as §2
# HCC1954 [4] = experiment: Induction of morphological changes in human HCC1954 cells at 10 uM incubated for 48 hrs by Hoechst 33342, SYTO14, Phalloidin-594, Wheat germ agglutinin-594, Concavalin-488, MitoTracker DeepRed staining based wide field fluorescent microscopic method; assay type: functional, cell-based; summary of the method: as §1
# T47D [5] = experiment: Antiproliferative activity against human T47D cells assessed reduction in cell number at 1 uM incubated for 72 hrs by Alamar blue assay; assay type: functional, cell-based; summary of the method: as §2
# HCC1954 [6] = experiment: Antiproliferative activity against human HCC1954 cells assessed as cell viability incubated for 72 hrs Alamar blue assay; assay type: functional, cell-based; conditions: HCC1954, 72 h; summary of the method: as §2
# HCC1954 [7] = experiment: Antiproliferative activity against human HCC1954 cells assessed as reduction in cell number at 10 uM incubated for 72 hrs Alamar blue assay; assay type: functional, cell-based; summary of the method: as §2
# T47D [8] = experiment: Antiproliferative activity against human T47D cells assessed reduction in cell number at 10 uM incubated for 72 hrs by Alamar blue assay; assay type: functional, cell-based; summary of the method: as §2
# T47D [9] = experiment: Induction of morphological changes in human T47D cells at 10 uM incubated for 48 hrs by Hoechst 33342, SYTO14, Phalloidin-594, Wheat germ agglutinin-594, Concavalin-488, MitoTracker DeepRed staining based wide field fluorescent microscopic method; assay type: functional, cell-based; summary of the method: as §1
# HCC1954 [10] = experiment: Induction of morphological changes in human HCC1954 cells assessed as number of nuclei incubated for 48 hrs by Hoechst 33342, SYTO14, Phalloidin-594, Wheat germ agglutinin-594, Concavalin-488, MitoTracker DeepRed staining based wide field fluorescent microscopic method; assay type: functional, cell-based; conditions: HCC1954, 48 h; summary of the method: as §1
# T47D [11] = experiment: Effect on TNFR1 pathway in human T47D cells assessed as fold enrichment in RAF-independent MAPK1/3 activation genes incubated for 24 hrs relative to control; assay type: functional
# Summary of the method: (§3)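 T47D cells were seeded in 6-well plates for 24 h, then drug-treated for 24 h. RNA was extracted with on-column DNase digestion and checked by A260/A280, and concentrations were normalized. 100 ng RNA was run on the nCounter PanCancer Pathways Panel. Data were normalized per NanoString protocol, and the advanced analysis module calculated differential ratios against DMSO.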
# T47D [12] = experiment: Effect on TNFR1 pathway in human T47D cells assessed as fold enrichment in AP1 family of transcription factors incubated for 24 hrs relative to control; assay type: functional; summary of the method: as §3
# T47D [13] = experiment: Effect on TNFR1 pathway in human T47D cells assessed as fold enrichment in MAP kinase activation genes incubated for 24 hrs relative to control; assay type: functional; summary of the method: as §3
# T47D [14] = experiment: Effect on cell cycle pathway in human T47D cells assessed as fold enrichment in G1/S transition genes incubated for 24 hrs relative to control; assay type: functional; summary of the method: as §3
# T47D [15] = experiment: Induction of cell cycle arrest in human T47D cells assessed as downregulation in CCND1 RNA incubated for 24 hrs; assay type: functional, cell-based; summary of the method: as §3
# T47D [16] = experiment: Induction of cell cycle arrest in human T47D cells assessed as downregulation in CCNA2 RNA incubated for 24 hrs; assay type: functional, cell-based; summary of the method: as §3
# T47D [17] = experiment: Effect on cell cycle pathway in human T47D cells assessed as fold enrichment in mitotic genes incubated for 24 hrs relative to control; assay type: functional; summary of the method: as §3
# T47D [18] = experiment: Induction of cell cycle arrest in human T47D cells assessed as downregulation in CCNE2 RNA incubated for 24 hrs; assay type: functional, cell-based; summary of the method: as §3
# T47D [19] = experiment: Effect on cell cycle pathway in human T47D cells assessed as fold enrichment in S Phase genes incubated for 24 hrs relative to control; assay type: functional; summary of the method: as §3
# T47D [20] = experiment: Effect on cell cycle pathway in human T47D cells assessed as fold enrichment in cell cycle checkpoint genes incubated for 24 hrs relative to control; assay type: functional; summary of the method: as §3
# T47D [21] = experiment: Effect on TNFR1 pathway in human T47D cells assessed as fold enrichment in TNFR1-induced proapoptotic signaling incubated for 24 hrs relative to control; assay type: functional; summary of the method: as §3
# T47D [22] = experiment: Effect on cell cycle pathway in human T47D cells assessed as fold enrichment in cell cycle genes incubated for 24 hrs relative to control; assay type: functional; summary of the method: as §3
# T47D [23] = experiment: Effect on TNFR1 pathway in human T47D cells assessed as fold enrichment in MAPK targets/nuclear events mediated by MAP kinases incubated for 24 hrs relative to control; assay type: functional; summary of the method: as §3
EC50 (T47D [1]) [µM],EC50 (T47D [2]) [µM],EC50 (HCC1954 [6]) [µM],EC50 (HCC1954 [10]) [µM],SMILES,Activity (HCC1954 [3]),Activity (HCC1954 [4]),Activity (T47D [5]),Activity (HCC1954 [7]),Activity (T47D [8]),Activity (T47D [9]),also measured
7.7,> 10,> 10,> 10,CNCCCC1c2ccccc2C=Cc2ccccc21 [PROTRIPTYLINE],inactive,inactive,inactive,inactive,Active,Active,
5.4,8.6,> 10,> 10,CN(C)CCCN1c2ccccc2Sc2ccc(C(F)(F)F)cc21 [TRIFLUPROMAZINE],inactive,inactive,inactive,inactive,Active,Active,fold change (FC) (T47D [11]): 6.96; fold change (FC) (T47D [12]): 14.91; fold change (FC) (T47D [13]): 6.02; fold change (FC) (T47D [14]): 11.45; Activity (T47D [15]): Active; Activity (T47D [16]): Active; fold change (FC) (T47D [17]): 7.55; Activity (T47D [18]): Active; fold change (FC) (T47D [19]): 10.15; fold change (FC) (T47D [20]): 11.45; fold change (FC) (T47D [21]): 17.4; fold change (FC) (T47D [22]): 7.33; fold change (FC) (T47D [23]): 1.015
